Laboratory results reported in ChEMBL document CHEMBL4725354 (J Med Chem, 2020).

What was measured:
[1] = Growth inhibition of MDCK2 cells after 72 hrs by MTT assay; assay type: cell-based, Canis lupus familiaris, MDCK-II; settings: dog
Procedure, shortened: (§1)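 MTT viability assay. Compound dilutions in culture medium (3.2 to 1000 µM as prepared). About 2,000 cells per well, 72 h at 37 °C, 5% CO2. Culture medium set as 100% and 10% DMSO as 0% viability. MTT added for 1 h, formazan dissolved in DMSO, absorbance read at 570 nm with 690 nm background. GI50 from nonlinear regression of absorbance vs log concentration; at least three independent experiments, duplicates, mean ± SEM.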

[2] = target: T1, Broad substrate specificity ATP-binding cassette transporter ABCG2 (Homo sapiens, UniProt Q9UNQ0); assay: Inhibition of human ABCG2 expressed in MDCK2 cells co-expressing GFP preincubated for 15 mins followed by pheophorbideA addition and measured after 2 hrs by flow cytometric analysis; assay type: cell-based, MDCK-II
T1 sequence (Q9UNQ0 whole entry): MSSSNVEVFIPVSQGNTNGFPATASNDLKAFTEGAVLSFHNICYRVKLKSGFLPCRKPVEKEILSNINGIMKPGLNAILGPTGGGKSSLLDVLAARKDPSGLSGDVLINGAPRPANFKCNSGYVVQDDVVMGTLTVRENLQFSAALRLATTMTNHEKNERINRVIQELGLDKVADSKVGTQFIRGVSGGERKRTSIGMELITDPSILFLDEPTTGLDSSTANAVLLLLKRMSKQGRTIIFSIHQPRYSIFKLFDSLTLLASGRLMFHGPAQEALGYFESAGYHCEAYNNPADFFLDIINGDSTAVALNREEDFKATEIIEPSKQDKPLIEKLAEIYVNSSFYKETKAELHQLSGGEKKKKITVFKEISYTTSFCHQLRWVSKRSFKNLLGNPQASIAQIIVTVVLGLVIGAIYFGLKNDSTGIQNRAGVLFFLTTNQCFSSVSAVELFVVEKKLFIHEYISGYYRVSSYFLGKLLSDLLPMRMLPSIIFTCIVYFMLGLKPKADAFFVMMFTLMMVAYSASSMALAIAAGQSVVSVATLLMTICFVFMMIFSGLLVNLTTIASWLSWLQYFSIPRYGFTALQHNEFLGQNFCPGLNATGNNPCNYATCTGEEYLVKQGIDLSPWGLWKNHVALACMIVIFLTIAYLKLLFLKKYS
Procedure, shortened: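 Pheophorbide A added to 0.5 µM final and incubated 2 h. Read by flow cytometry (ex 488, em 695/50 nm); GFP expression checked at 525/30 nm. IC50 from 3- or 4-parameter logistic fit.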

[3] = target: T2, ABCG2 (Homo sapiens, UniProt Q9UNQ0); assay: Inhibition of human ABCG2 expressed in MDCK2 cells co-expressing GFP preincubated for 30 mins followed by Hoechst 33342 addition and measured every 60 sec for 120 mins by fluorescence assay relative to control; assay type: cell-based, MDCK-II; settings: probe Hoechst 33342, read-out: Imax
T2 sequence (Q9UNQ0 whole entry): T1 sequence (Q9UNQ0 whole entry)
Procedure, shortened: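 MDCK II cells transfected with human ABCG2 cDNA C-terminally fused to GFP. Steady-state means vs log concentration fitted by 3- or 4-parameter logistic to give IC50.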

[4] = system: MDCK-II; assay: Cytotoxicity against MDCK2 cells assessed as reduction in cell viability at 10 uM after 72 hrs by MTT assay; assay type: cell-based, Canis lupus familiaris; settings: dog
Procedure, shortened: (§2)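 Single-concentration screen at 10 µM in MDCK II BCRP and parental MDCK II cells. MTT assay, 72 h at 37 °C, 5% CO2. Viability referenced to culture medium (100%) and 10% DMSO (0%). Mean ± SEM of at least three independent experiments with duplicates.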

[5] = target: T1, Broad substrate specificity ATP-binding cassette transporter ABCG2; assay: Inhibition of human ABCG2-mediated multidrug resistance in MDCK2 cells assessed as potentiation of SN-38-induced cytotoxicity at 10 to 50 nM measured up to 7 days by MTT assay; assay type: cell-based; settings: mdck-ii, 168 h, dose 10-50 nM, time <=7 day
Procedure, shortened: (§3)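 Time-dependent reversal in ABCG2-GFP MDCK II cells: SN-38 at 0.5 µM with modulator at 0, 10, 25 or 50 nM. Seeding density decreased with assay day (10,000 cells for day 1 down to 200 for day 7). MTT viability read daily for 7 days. Results normalised to medium-only cells or to SN-38 alone. Curve inflection points plotted vs modulator concentration to derive tmax, tmin, ctmin and c½tmax. Triplicates, at least three experiments; multiple t-test.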

[6] = target: T1, Broad substrate specificity ATP-binding cassette transporter ABCG2; assay: Inhibition of human ABCG2-mediated multidrug resistance in MDCK2 cells assessed as potentiation of SN-38-induced cytotoxicity by measuring half-maximal cell death acceleration at 10 to 50 nM measured at 5.75 days by MTT assay; assay type: cell-based, MDCK-II; settings: dose 10-50 nM, time 5.7 day; read-out: Activity
Procedure, shortened: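 MDCK II cells transfected with human ABCG2–GFP were exposed to SN-38 at 0.5 µM final, alone or with modulator at 0, 10, 25 or 50 nM. Cells were seeded at 10,000 down to 200 per well according to read-out day and kept at 37 °C, 5% CO2. MTT viability was read daily for 7 days. Inflection points of the viability–time curves were regressed against modulator concentration. At least 3 independent experiments, triplicates.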

[7] = target: T1, Broad substrate specificity ATP-binding cassette transporter ABCG2; assay: Inhibition of human ABCG2-mediated multidrug resistance in MDCK2 cells assessed as potentiation of SN-38-induced cytotoxicity at 10 to 50 nM after 5 days by MTT assay; assay type: cell-based; settings: mdck-ii, 120 h, dose 10-50 nM, time 5 day
[8] = system: ABCG2; assay: Therapeutic ratio of GI50 for Growth inhibition of MDCK2 cells over expressing human ABCG2 to IC50 for inhibition of human ABCG2 expressed in MDCK2 cells co-expressing GFP preincubated for 30 mins followed by Hoechst 33342 addition and measured every 60 sec for 120 mins by fluorescence assay; assay type: toxicity, cell-based; settings: dog, MDCK2 cells overexpressing human ABCG2, probe Hoechst 33342; read-out: TI
[9] = target: T1, Broad substrate specificity ATP-binding cassette transporter ABCG2; assay: Inhibition of human ABCG2-mediated multidrug resistance in MDCK2 cells assessed as potentiation of SN-38-induced cytotoxicity by measuring time need to achieve half maximal cell death at 10 to 50 nM measured up to 7 days by MTT assay; assay type: cell-based; settings: mdck-ii, 168 h, dose 10-50 nM, time <=7 day; procedure, shortened: as §3
[10] = system: ABCG2; assay: Therapeutic ratio of GI50 for Growth inhibition of MDCK2 cells over expressing human ABCG2 to IC50 for inhibition of human ABCG2 expressed in MDCK2 cells co-expressing GFP preincubated for 15 mins followed by pheophorbideA addition and measured after 2 hrs by flow cytometric analysis; assay type: toxicity, cell-based; settings: dog, MDCK2 cells overexpressing human ABCG2, probe pheophorbide A; read-out: TI
[11] = Down regulation of ABCG2 in MDCK2 cells at 10 nM after 4 days by Western blot analysis; assay type: functional, Canis lupus familiaris, MDCK-II; settings: time 4 day
Procedure, shortened: (§4)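 ABCG2-GFP MDCK II cells seeded in T25 flasks (86,000 for 4 days, 17,200 for 7 days). Exposed to modulator (10 nM) and/or SN-38 (0.5 µM) for 4 or 7 days. 15 µg protein run on stain-free 10% SDS-PAGE and transferred to PVDF. Probed with BXP-21 (1:200, overnight, 4 °C) and HRP secondary, ECL detection. Bands normalised to total protein and to the untreated control; one-sample t-test.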

[12] = system: MDCK-II; assay: Cytotoxicity against MDCK2 cells over expressing human ABCG2 at 10 uM assessed as reduction in cell viability after 72 hrs by MTT assay; assay type: ADME, cell-based, Canis lupus familiaris; settings: dog; procedure, shortened: as §2
[13] = target: T1, Broad substrate specificity ATP-binding cassette transporter ABCG2; assay: Inhibition of human ABCG2 expressed in MDCK2 cells co-expressing GFP preincubated for 30 mins followed by Hoechst 33342 addition and measured every 60 sec for 120 mins by fluorescence assay; assay type: cell-based, MDCK-II
Procedure, shortened: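 MDCK II cells transfected with human ABCG2 cDNA C-terminally fused to GFP. Hoechst 33342 added at 1 µM final. Fluorescence (ex 355, em 460 nm) read every 60 s for 120 min. Steady-state means vs log concentration fitted by 3- or 4-parameter logistic to give IC50.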

[14] = target: T2, ABCG2; assay: Inhibition of human ABCG2 expressed in MDCK2 cells co-expressing GFP preincubated for 15 mins followed by pheophorbideA addition and measured after 2 hrs by flow cytometric analysis relative to control; assay type: cell-based, MDCK-II; settings: probe pheophorbide A, read-out: Imax
[15] = Growth inhibition of MDCK2 cells over expressing human ABCG2 after 72 hrs by MTT assay; assay type: ADME, cell-based, Canis lupus familiaris, MDCK-II; settings: dog, MDCK2 cells overexpressing human ABCG2; procedure, shortened: as §1
[16] = Down regulation of ABCG2 in MDCK2 cells at 10 nM after 7 days by Western blot analysis; assay type: functional, Canis lupus familiaris, MDCK-II; settings: time 7 day; procedure, shortened: as §4
[17] = Effect on total ABCG2 in MDCK2 cells at 10 nM after 4 to 7 days in presence of SN-38 by Western blot analysis; assay type: ADME, cell-based, Canis lupus familiaris; settings: dog, mdck-ii, 0.01 µM, time 4-7 day; procedure, shortened: as §4
[18] = target: T1, Broad substrate specificity ATP-binding cassette transporter ABCG2; assay: Inhibition of human ABCG2-mediated multidrug resistance in MDCK2 cells assessed as potentiation of SN-38-induced cytotoxicity at 10 nM after 7 days by MTT assay relative to SN-38 alone; assay type: cell-based; settings: mdck-ii, 168 h, 0.01 µM, time 7 day; procedure, shortened: as §3
[19] = target: T3, ATP-dependent translocase ABCB1 (Homo sapiens, UniProt P08183); assay: Inhibition of human ABCB1 expressed in A2780/ADR cells preincubated for 30 mins followed by calcein AM addition and measured every 60 secs for 60 mins by fluorescence assay; assay type: cell-based
Procedure, shortened: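 ABCB1 in A2780/ADR cells (kept resistant by one passage in 1 µM doxorubicin every 10 passages). 30,000 cells per well in Krebs-HEPES buffer, preincubated 30 min at 37 °C with inhibitor. Calcein AM added from a 3.125 µM solution. Fluorescence (ex 485, em 520 nm) read every 60 s for 60 min. Initial linear slopes vs log concentration fitted to give IC50.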

[20] = target: T1, Broad substrate specificity ATP-binding cassette transporter ABCG2; assay: Inhibition of ABCG2 in human MCF7/MX cells at 1 uM incubated for 2 hrs in presence of pheophorbide A by confocal laser scanning microscopic method; assay type: cell-based; settings: mcf7x
Procedure, shortened: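 MCF-7/MX cells, 1×10^5 per dish, grown 48 h to 50-60% confluence, then switched to Krebs-HEPES buffer. Pheophorbide A (0.5 µM) applied with inhibitor (1 µM) for 2 h at 37 °C, 5% CO2. Confocal imaging at ex 405 nm, em 662-737 nm, stage at 37 °C; parental MCF-7 imaged for comparison.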

[21] = target: T3, ATP-dependent translocase ABCB1; assay: Inhibition of human ABCB1-mediated multidrug resistance in human A2780/ADR cells assessed as potentiation of doxorubicin-induced cytotoxicity by measuring half maximal reversal concentration after 72 hrs by MTT assay; assay type: cell-based
[22] = target: Multidrug resistance-associated protein 1 (Homo sapiens, UniProt P33527); assay: Inhibition of human ABCC1-mediated multidrug resistance in MDCK2 cells assessed as potentiation of doxorubicin-induced cytotoxicity by measuring half maximal reversal concentration after 72 hrs by MTT assay; assay type: cell-based; settings: mdck-ii
Multidrug resistance-associated protein 1, sequence (P33527 whole entry): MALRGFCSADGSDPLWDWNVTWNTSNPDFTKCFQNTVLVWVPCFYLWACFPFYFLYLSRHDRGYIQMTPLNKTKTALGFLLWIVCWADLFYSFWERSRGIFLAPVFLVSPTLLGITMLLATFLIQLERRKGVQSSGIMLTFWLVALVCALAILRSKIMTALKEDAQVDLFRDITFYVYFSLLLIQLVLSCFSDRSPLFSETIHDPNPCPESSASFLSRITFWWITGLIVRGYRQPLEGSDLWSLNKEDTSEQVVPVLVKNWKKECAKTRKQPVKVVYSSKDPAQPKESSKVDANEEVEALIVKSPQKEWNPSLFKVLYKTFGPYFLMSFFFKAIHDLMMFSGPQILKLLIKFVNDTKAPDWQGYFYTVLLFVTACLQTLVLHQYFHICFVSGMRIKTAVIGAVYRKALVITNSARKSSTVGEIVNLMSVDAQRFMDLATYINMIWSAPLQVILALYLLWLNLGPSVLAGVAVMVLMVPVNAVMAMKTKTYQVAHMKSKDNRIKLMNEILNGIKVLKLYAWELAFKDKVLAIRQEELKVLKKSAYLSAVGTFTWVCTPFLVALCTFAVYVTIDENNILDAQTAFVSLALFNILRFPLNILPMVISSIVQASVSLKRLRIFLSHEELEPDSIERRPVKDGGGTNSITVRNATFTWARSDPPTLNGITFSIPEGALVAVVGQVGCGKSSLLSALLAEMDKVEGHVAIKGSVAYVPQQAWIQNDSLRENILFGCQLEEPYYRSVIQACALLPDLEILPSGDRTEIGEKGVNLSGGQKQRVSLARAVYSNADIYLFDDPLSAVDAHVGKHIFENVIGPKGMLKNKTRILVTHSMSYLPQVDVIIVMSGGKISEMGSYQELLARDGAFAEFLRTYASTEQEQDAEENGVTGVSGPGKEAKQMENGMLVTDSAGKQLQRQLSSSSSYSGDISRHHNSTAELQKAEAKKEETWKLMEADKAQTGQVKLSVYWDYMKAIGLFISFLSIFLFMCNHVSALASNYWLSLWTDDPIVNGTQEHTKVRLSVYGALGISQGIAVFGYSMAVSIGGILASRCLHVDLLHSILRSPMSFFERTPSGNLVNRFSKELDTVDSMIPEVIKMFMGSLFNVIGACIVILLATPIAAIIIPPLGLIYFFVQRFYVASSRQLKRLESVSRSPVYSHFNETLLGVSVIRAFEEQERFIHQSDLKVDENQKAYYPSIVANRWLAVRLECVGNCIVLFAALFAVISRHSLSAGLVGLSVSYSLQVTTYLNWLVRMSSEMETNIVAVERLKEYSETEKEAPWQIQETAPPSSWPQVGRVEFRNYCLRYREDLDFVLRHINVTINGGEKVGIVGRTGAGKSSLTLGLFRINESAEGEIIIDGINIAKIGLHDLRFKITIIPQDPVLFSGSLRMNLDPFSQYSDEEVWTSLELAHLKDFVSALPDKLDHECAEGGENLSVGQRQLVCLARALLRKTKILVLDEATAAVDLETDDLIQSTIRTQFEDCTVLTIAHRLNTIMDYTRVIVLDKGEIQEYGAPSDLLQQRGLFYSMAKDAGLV

T3 sequence (P08183 whole entry): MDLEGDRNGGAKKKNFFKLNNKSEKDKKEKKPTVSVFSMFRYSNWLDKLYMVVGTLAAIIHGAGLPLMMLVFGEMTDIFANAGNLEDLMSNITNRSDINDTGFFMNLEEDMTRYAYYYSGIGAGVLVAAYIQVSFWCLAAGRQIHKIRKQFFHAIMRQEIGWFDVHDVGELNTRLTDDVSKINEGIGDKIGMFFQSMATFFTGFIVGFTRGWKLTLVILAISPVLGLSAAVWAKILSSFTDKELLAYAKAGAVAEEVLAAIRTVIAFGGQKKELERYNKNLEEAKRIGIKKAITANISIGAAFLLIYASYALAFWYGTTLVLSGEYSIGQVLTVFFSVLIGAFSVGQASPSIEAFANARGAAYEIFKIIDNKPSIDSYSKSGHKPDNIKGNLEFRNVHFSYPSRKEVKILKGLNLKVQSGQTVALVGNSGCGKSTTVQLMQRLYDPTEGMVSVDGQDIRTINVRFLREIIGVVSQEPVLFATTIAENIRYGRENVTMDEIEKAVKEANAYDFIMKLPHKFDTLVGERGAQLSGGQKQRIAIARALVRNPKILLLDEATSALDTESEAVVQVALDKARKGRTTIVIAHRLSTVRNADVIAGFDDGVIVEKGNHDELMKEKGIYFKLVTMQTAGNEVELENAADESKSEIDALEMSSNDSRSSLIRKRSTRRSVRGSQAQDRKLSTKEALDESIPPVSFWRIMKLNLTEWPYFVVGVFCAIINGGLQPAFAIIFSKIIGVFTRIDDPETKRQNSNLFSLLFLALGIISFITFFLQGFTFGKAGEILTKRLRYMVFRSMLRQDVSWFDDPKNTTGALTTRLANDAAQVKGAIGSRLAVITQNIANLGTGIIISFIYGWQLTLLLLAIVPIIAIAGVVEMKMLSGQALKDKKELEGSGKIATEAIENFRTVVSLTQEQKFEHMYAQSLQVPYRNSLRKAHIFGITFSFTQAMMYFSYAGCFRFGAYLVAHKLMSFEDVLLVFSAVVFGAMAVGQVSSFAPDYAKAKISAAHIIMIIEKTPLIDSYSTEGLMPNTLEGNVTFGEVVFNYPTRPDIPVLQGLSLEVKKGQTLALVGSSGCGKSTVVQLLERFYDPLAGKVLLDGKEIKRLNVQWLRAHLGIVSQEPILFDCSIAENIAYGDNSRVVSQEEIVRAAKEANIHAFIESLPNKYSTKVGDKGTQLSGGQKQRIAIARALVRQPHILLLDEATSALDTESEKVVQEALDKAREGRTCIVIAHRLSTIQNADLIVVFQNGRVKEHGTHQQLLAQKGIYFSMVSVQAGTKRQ

Row | SMILES | GI50 at 72 h [1] [nM] | IC50 [2] [nM] | Emax at 2 h [3] [%] | Activity [4] | selectivity ratio [8] | selectivity ratio at 2 h [10] | Activity [12] | IC50 [13] [nM] | Emax at 2 h [14] [%] | GI50 at 72 h [15] [nM] | IC50 [19] [nM] | also measured
1 | Cc1cc(Nc2ccc(C#N)c(C)c2)nc(-c2ccccc2)n1 | 15700 | 175 | 106 | Non-Toxic | 167 | 90 | Non-Toxic | 93.5 | 76 | 15700 |  | inhibition (INH) [5]: Active; EC50 [6]: 17.2 nM; inhibition (INH) [7]: Active; Tmin [9]: 4.25 days; Activity [11]: 36%; Activity [16]: 24%; Activity [17]: Non-Toxic; fold change (FC) [18]: 2
2 | Cc1cc(Nc2ccc([N+](=O)[O-])cc2)nc(-c2ccccc2)n1 | 16700 | 156 | 79 | Non-Toxic | 327 | 111 | Non-Toxic | 52.2 | 67 | 17000 | 11200 | 
3 | Cc1cc(Nc2ccc3nccnc3c2)nc(-c2ccccc2)n1 |  | 312 |  | Non-Toxic |  |  | Non-Toxic |  | 100 |  | 13400 | inhibition (INH) [20]: Active
4 | COc1cc(Nc2cc(C)nc(-c3ccccc3)n2)ccc1Br |  | 328 | 100 | Non-Toxic |  |  | Non-Toxic | 280 | 53 |  | 5030 | inhibition (INH) [21]: Not Active; inhibition (INH) [22]: Not Active
